B1: Osa-1-4 twister ribozyme (parent)
chain: CCGCCUAACACUGCCAAUGCCGGUCCCAAGCCCGGAUAAAAGUGGAGGGGGCGG

Data on 167 variants can be found in the RNAGym collection of RNA variant scans (doi:10.1002/anie.201605470).

The data set covers variants of B1. Description: self-cleavage, relative activity (ratio to wild type); higher = more cleavage; co-transcriptional. The essentials: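 A DNA template for a 54-nucleotide Oryza sativa twister ribozyme was synthesised with 97 % wild-type base and 1 % of each other base at the 48 positions downstream of the cleavage site. It was transcribed in vitro for 2 h at 37 °C, allowing co-transcriptional self-cleavage, then reverse-transcribed with a template-switching oligonucleotide, PCR-amplified and deep-sequenced. Cleavage status was scored from reads with or without upstream sequence. Relative activity is fraction cleaved normalised to wild type.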
As for G19U G35U, the self-cleavage was found to be 0.76.

For the variant C20A G45C, the self-cleavage was 0.05.

As to C20A G45A, the self-cleavage was 0.45.

Take C20A G45U: the self-cleavage was determined as 0.13.

Consider C20A G42C, for which the self-cleavage was 0.17.

In the case of C20A G42A, the self-cleavage worked out at 0.59.

For C20A G42U, the self-cleavage is 0.07.

For C20G C32G, the self-cleavage worked out at 0.06.

Take C20G C32A: the self-cleavage is 0.03.

C20G C32U: the self-cleavage was determined as 0.03.

In the case of C20A U12C, the self-cleavage is 0.57.

As to C20A U12A, the self-cleavage was found to be 0.82.

As for C20A U12G, the self-cleavage came out at 0.71.

For the variant C20A U24A, the self-cleavage turned out to be 0.37.

C20A U24G: the self-cleavage is 0.06.

For the variant C20A U24C, the self-cleavage amounted to 0.17.

With C20G C21U, the self-cleavage worked out at 0.29.

As to C20G C21G, the self-cleavage stood at 0.24.

For C20G C21A, the self-cleavage came out at 0.46.

For C20A C26A, the self-cleavage turned out to be 0.08.

Consider C20A C26G, for which the self-cleavage was 0.08.

C20A C26U: the self-cleavage came out at 0.87.

For the variant C20A G35U, the self-cleavage came out at 0.94.

For C20A G35A, the self-cleavage came out at 0.88.

Turning to C20A G35C, the self-cleavage is 0.9.

Turning to C20G C52A, the self-cleavage was 0.08.

As for C20G C52G, the self-cleavage stood at 0.11.

As to G19U G42C, the self-cleavage is 0.06.

For G19U G42A, the self-cleavage came to 0.06.

With G19U G42U, the self-cleavage came to 0.04.

Take G19U U24G: the self-cleavage came out at 0.07.

On to G19U U24C, for which the self-cleavage was 0.07.

Take G19U U24A: the self-cleavage amounted to 0.05.

In the case of C20A G22U, the self-cleavage was 0.53.

Turning to C20A G22C, the self-cleavage was found to be 0.07.

For the variant C20A G22A, the self-cleavage came to 0.39.

On to G19U U37C, for which the self-cleavage is 0.84.

In the case of G19U U37G, the self-cleavage came to 0.53.

As for G19U U37A, the self-cleavage was 0.15.

Regarding G19U G50U, the self-cleavage came out at 0.21.

In the case of G19U G50A, the self-cleavage was found to be 0.59.

G19U G50C: the self-cleavage was 0.1.

For C20G C33A, the self-cleavage was 0.04.

On to C20G C33U, for which the self-cleavage came to 0.05.

For C20G C33G, the self-cleavage came out at 0.05.

For the variant C20A C31A, the self-cleavage amounted to 0.04.

Take C20A C31G: the self-cleavage was 0.14.

Turning to C20A C31U, the self-cleavage is 0.81.

As for C20A, the self-cleavage was found to be 0.86.

With C20G, the self-cleavage amounted to 0.2.

For C20A G13C, the self-cleavage is 0.01.

In the case of C20A G13U, the self-cleavage worked out at 0.02.

With C20A G13A, the self-cleavage was found to be 0.13.

For C20A C52G, the self-cleavage was found to be 0.79.

As to C20A C52A, the self-cleavage came out at 0.8.

In the case of C20A C52U, the self-cleavage was 0.82.

For C20G C31A, the self-cleavage worked out at 0.02.

As to C20G C31G, the self-cleavage was found to be 0.09.

For the variant C20G C31U, the self-cleavage came out at 0.07.

In the case of G19U U18A, the self-cleavage turned out to be 0.11.

Consider G19U U18G, for which the self-cleavage is 0.33.

As for G19U U18C, the self-cleavage amounted to 0.36.

Turning to G19U G45C, the self-cleavage turned out to be 0.04.

For the variant G19U G45U, the self-cleavage worked out at 0.04.

For the variant G19U G45A, the self-cleavage is 0.03.

Regarding G19U G53U, the self-cleavage came to 0.09.

As for G19U G53A, the self-cleavage amounted to 0.1.

Consider G19U G53C, for which the self-cleavage was found to be 0.06.

Regarding C20A C21U, the self-cleavage turned out to be 0.86.

As for C20A C21A, the self-cleavage stood at 0.78.

Take C20A C21G: the self-cleavage came out at 0.12.

Consider C20A U43C, for which the self-cleavage is 0.58.

Regarding C20A U43G, the self-cleavage is 0.71.

For C20A U43A, the self-cleavage is 0.77.

On to C20A G44U, for which the self-cleavage is 0.78.

In the case of C20A G44A, the self-cleavage came to 0.75.

Consider C20A G44C, for which the self-cleavage worked out at 0.76.

Consider C20A U18G, for which the self-cleavage stood at 0.67.

Take C20A U18C: the self-cleavage was determined as 0.83.

As for C20A U18A, the self-cleavage amounted to 0.6.

Consider C20G C26U, for which the self-cleavage came out at 0.2.

As to C20G C26A, the self-cleavage came out at 0.03.

Consider C20G C26G, for which the self-cleavage stood at 0.1.

As for C20A C9G, the self-cleavage amounted to 0.68.

With C20A C9A, the self-cleavage came out at 0.29.

For the variant C20A C9U, the self-cleavage amounted to 0.53.

As for C20A G30C, the self-cleavage stood at 0.04.

As to C20A G30A, the self-cleavage came to 0.04.

For C20A G30U, the self-cleavage stood at 0.03.

Turning to G19U U12A, the self-cleavage was 0.07.

As to G19U U12G, the self-cleavage is 0.09.

As to G19U U12C, the self-cleavage came to 0.05.

Consider C20A G49A, for which the self-cleavage is 0.2.

Turning to C20A G49U, the self-cleavage came out at 0.16.

As to C20A G49C, the self-cleavage came to 0.06.

C20A G47U: the self-cleavage came to 0.32.

Regarding C20A G47C, the self-cleavage stood at 0.13.

C20A G47A: the self-cleavage worked out at 0.36.

C20A C32A: the self-cleavage is 0.07.

C20A C32G: the self-cleavage was 0.05.

With C20A C32U, the self-cleavage was found to be 0.08.

On to C20A G19U, for which the self-cleavage turned out to be 0.78.

For the variant C20A G19A, the self-cleavage amounted to 0.86.

C20A G19C: the self-cleavage was determined as 0.31.

Turning to C20G C27A, the self-cleavage was 0.04.

As for C20G C27U, the self-cleavage stood at 0.05.

Turning to C20G C27G, the self-cleavage came out at 0.05.

Turning to G19U G51C, the self-cleavage is 0.07.

For the variant G19U G51U, the self-cleavage came to 0.08.

On to G19U G51A, for which the self-cleavage was 0.15.

As for G19U U43C, the self-cleavage was 0.07.

As to G19U U43A, the self-cleavage worked out at 0.11.

In the case of G19U U43G, the self-cleavage was found to be 0.09.

With C20A G54U, the self-cleavage stood at 0.76.

Consider C20A G54A, for which the self-cleavage is 0.75.

With C20A G54C, the self-cleavage is 0.78.

With C20A G50A, the self-cleavage was determined as 0.8.

Consider C20A G50U, for which the self-cleavage was 0.82.

As to C20A G50C, the self-cleavage was 0.78.

Consider C20A U37G, for which the self-cleavage worked out at 0.89.

Regarding C20A U37C, the self-cleavage was 0.88.

C20A U37A: the self-cleavage was determined as 0.83.

Consider C20G C9A, for which the self-cleavage worked out at 0.05.

With C20G C9U, the self-cleavage was 0.05.

As for C20G C9G, the self-cleavage stood at 0.1.

For G19U G44A, the self-cleavage came to 0.1.

As to G19U G44C, the self-cleavage worked out at 0.34.

G19U G44U: the self-cleavage stood at 0.19.

Turning to G19U G48A, the self-cleavage turned out to be 0.04.

As for G19U G48U, the self-cleavage was 0.04.

Turning to G19U G48C, the self-cleavage worked out at 0.03.

Take C20A G48C: the self-cleavage was determined as 0.07.

With C20A G48A, the self-cleavage was 0.09.

Take C20A G48U: the self-cleavage came out at 0.09.

G19U G49U: the self-cleavage is 0.03.

With G19U G49C, the self-cleavage was found to be 0.04.

Consider G19U G49A, for which the self-cleavage was 0.04.

Regarding C20A G23C, the self-cleavage is 0.03.

For C20A G23A, the self-cleavage amounted to 0.18.

For C20A G23U, the self-cleavage stood at 0.1.

As for C20A C27G, the self-cleavage came to 0.09.

For the variant C20A C27U, the self-cleavage stood at 0.31.

Regarding C20A C27A, the self-cleavage came out at 0.34.

In the case of C20A C33U, the self-cleavage worked out at 0.76.

Take C20A C33G: the self-cleavage was 0.05.

C20A C33A: the self-cleavage is 0.08.

Turning to C20A G34U, the self-cleavage worked out at 0.64.

For the variant C20A G34C, the self-cleavage turned out to be 0.26.

In the case of C20A G34A, the self-cleavage was determined as 0.84.

Turning to C20A G53A, the self-cleavage was found to be 0.67.

Turning to C20A G53C, the self-cleavage came to 0.1.

Regarding C20A G53U, the self-cleavage came out at 0.42.

With C20A C25U, the self-cleavage was 0.78.

Take C20A C25G: the self-cleavage came to 0.11.

Consider C20A C25A, for which the self-cleavage came out at 0.19.

For the variant C20G C25A, the self-cleavage was determined as 0.06.

As for C20G C25G, the self-cleavage came out at 0.06.

As to C20G C25U, the self-cleavage was found to be 0.21.

For the variant G19U G54A, the self-cleavage was found to be 0.16.

Regarding G19U G54U, the self-cleavage was 0.54.

In the case of G19U G54C, the self-cleavage was 0.1.

In the case of G19U G47U, the self-cleavage worked out at 0.04.

Turning to G19U G47A, the self-cleavage was 0.04.

As for G19U G47C, the self-cleavage turned out to be 0.04.

With C20A G51C, the self-cleavage stood at 0.28.

As to C20A G51U, the self-cleavage was 0.66.

For C20A G51A, the self-cleavage was 0.78.
